Here are results for one compound from ChEMBL document CHEMBL4831478, “Bispecific Estrogen Receptor α Degraders Incorporating Novel Binders Identified Using DNA-Encoded Chemical Library Screening” (J Med Chem, 2021).

Calls of active or inactive are those of the source. The calls are words filed in the database; no cut-off is given here.

Series [1] in a line: Microsomal stability in mouse liver microsomes assessed as intrinsic clearance measured upto 60 mins. The format is ADME, Microsome. Particulars: read-out: CLH. A digest of the protocol: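 Compounds at 2 μM final incubated with pooled human or male mouse liver microsomes. Percent remaining measured at 0, 15, 30, 45 and 60 min and used to calculate in vitro half-life.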
Series [2] has as its system MCF7. Briefly: Antiproliferative activity against human MCF7 cells assessed as growth inhibition preincubated with estradiol for 30 mins followed by compound addition and measured after 72 hrs by CellTiter-Glo assay. It is filed as functional.
Series [3] is described as follows: Toxicity in CD1 mouse xenografted with human MCF7 cells assessed as change in body weight at 10 mg/kg, sc administered once daily for 28 days. The format is organism-based. Particulars: in vivo, 672 h, time 28 day. The method in brief:
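Mice implanted with 17β-estradiol pellets (0.18 mg) 2 days before sc right-flank inoculation of 10×10^6 MCF-7 cells in PBS/Matrigel (50:50). Randomized at mean tumor 165 mm³, 8 per group. Dosed 10 mg/kg sc qd; fulvestrant reference 3 mg/mouse sc weekly. Caliper measurements twice weekly, V = 0.5a×b². TGI from medians. Body weight recorded before each dosing.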

Series [4] can be described thus: AUCinfinity in CD1 mouse at 10 mg/kg, sc administered as single dose […]. Particulars: in vivo. The arrangement: route subcutaneous, dose 10 mg/kg. The format is ADME, organism-based.
Series [5] addresses T1, Estrogen receptor (Homo sapiens) (UniProt P03372).
T1 sequence (whole entry): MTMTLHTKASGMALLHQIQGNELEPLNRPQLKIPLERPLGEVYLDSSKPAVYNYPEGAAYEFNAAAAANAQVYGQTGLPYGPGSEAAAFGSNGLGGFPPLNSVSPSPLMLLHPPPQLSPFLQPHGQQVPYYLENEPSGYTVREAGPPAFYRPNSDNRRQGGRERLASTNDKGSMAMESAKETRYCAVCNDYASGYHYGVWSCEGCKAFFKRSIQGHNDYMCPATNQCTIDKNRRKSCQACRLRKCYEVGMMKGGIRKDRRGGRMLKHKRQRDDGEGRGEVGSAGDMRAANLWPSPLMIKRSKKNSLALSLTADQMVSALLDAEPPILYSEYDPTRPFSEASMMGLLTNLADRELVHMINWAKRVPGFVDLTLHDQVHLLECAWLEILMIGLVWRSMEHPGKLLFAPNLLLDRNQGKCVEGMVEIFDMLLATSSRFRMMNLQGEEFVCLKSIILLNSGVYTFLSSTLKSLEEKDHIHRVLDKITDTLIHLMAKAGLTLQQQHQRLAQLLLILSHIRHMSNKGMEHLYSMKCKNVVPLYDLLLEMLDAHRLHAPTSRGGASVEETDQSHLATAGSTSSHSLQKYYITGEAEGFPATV
The series is described as follows: Induction of ERalpha degradation in human MCF7 cells assessed as reduction in ERalpha expression at 1 uM after 2 hrs by Western blotting analysis. The format is cell-based. A digest of the protocol:
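MCF7 cells in hormone-deprived media (agonist mode) or full-serum media (antagonist mode) were treated with 1 μM compound over a 48 h time course. Cells were lysed and ERα was detected by western blot, with tubulin as the normalizer.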

Series [6] can be described thus: Half life in CD1 mouse at 0.3 mg/kg, iv administered as cassette dosing […]. Particulars: in vivo. It is filed as ADME, organism-based.
The target of series [7] is T2, Estrogen receptor (Homo sapiens, UniProt P03372).
T2 sequence (P03372 whole entry): T1 sequence (whole entry)
The series is described as follows: Induction of ERalpha degradation in human MCF7 cells assessed as decrease in ERalpha protein expression preincubated for 2 hrs followed by compound washout and measured after 22 hrs by Western blotting analysis. It is filed as cell-based. The method in brief: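 MCF7 in-cell western: 2 h compound treatment, washout, cells collected 22 h later, compared with continuous 24 h treatment; ERα normalized to tubulin.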

The target in series [8] is T2, Estrogen receptor. Briefly: Binding affinity to recombinant His-tagged ERalpha LBD (307 to 554 residue) (unknown origin) expressed in Escherichia coli preincubated for 15 mins followed by ligand addition and measured after 1 hr by fluorescent polarization assay. The method in brief:
(§1)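 ERα LBD (aa 307–554), WT or D538G, S463P, Y537S, with N-terminal Avi-Tev-His tag, expressed in E. coli T7 Express (20 °C, 12 h, IPTG). Purified by Ni-NTA then size exclusion. Compound preincubated with protein 15 min, fluorescent ligand added, 1 h at room temperature. FP read ex 485/em 535 nm; duplicate runs averaged.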

The test system of a further series is ZR-75-1. The series is described as follows: Antiproliferative activity against human ZR-75-1 cells assessed as growth inhibition incubated for 7 days by CellTiter-Glo assay. It is filed as functional. Particulars: ZR-75-1, 168 h, time 7 day. The method in brief:
(§2)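 Breast lines from ATCC, maintained in ATCC-specified media, treated with increasing compound doses in full-serum (complete) media for 7 days. Relative cell number measured by CellTiter-Glo ATP read-out.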

A short description of series [9]: Half life in CD1 mouse at 10 mg/kg, sc administered as single dose […]. Particulars: in vivo. The format is ADME, organism-based.
Series [10] has as its target T1, Estrogen receptor (Homo sapiens). Briefly: Induction of ERalpha degradation in human T47D cells assessed as decrease in ERalpha protein expression incubated for 24 hrs by Western blotting analysis. The format is cell-based. The method in brief: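 T47D cells were treated with increasing doses for 24 h. Lysates were western blotted with rabbit anti-ERα, and actin served as the loading control. DC50 was read from the dose series.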

The target in series [11] is Estrogen receptor (Homo sapiens, UniProt P03372, D538G). Briefly: Binding affinity to ERalpha D538G mutant (unknown origin) expressed in Escherichia coli preincubated for 15 mins followed by ligand addition and measured after 1 hr by fluorescent polarization assay. A digest of the protocol:
as §1

Series [12] is described as follows: Drug uptake in CD1 mouse tumor xenografted with human MCF7 cells 10 mg/kg, sc measured after 3 hrs post last dose. Particulars: in vivo.
The test system of the next series is T47D. Briefly: Antiproliferative activity against human T47D cells assessed as growth inhibition incubated for 7 days by CellTiter-Glo assay. It is filed as functional. Particulars: 168 h, time 7 day. The method in brief: as §2
In series [13] the target is Estrogen receptor (Homo sapiens, UniProt P03372, S463P). The series is described as follows: Binding affinity to ERalpha S463P mutant (unknown origin) expressed in Escherichia coli preincubated for 15 mins followed by ligand addition and measured after 1 hr by fluorescent polarization assay. A digest of the protocol:
as §1

The nature of series [14]: Volume of distribution at steady state in CD1 mouse at 0.3 mg/kg, iv administered as cassette dosing […]. Particulars: in vivo, read-out: Vdss. It is filed as ADME, organism-based.
The subject of series [15] is MCF7. Briefly: Antiproliferative activity against human MCF7 cells assessed as growth inhibition preincubated with estradiol for 30 mins followed by compound addition and measured after 7 days by CellTiter-Glo assay. The format is functional. Particulars: MCF7, 168 h, time 7 day. The method in brief:
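MCF7 cells seeded in hormone-deprived media for 72 h. All wells except minimum-signal controls received 0.1 nM estradiol for 30 min, then compound in a 10-point dose series. Incubated 7 days at 37 °C, 5% CO2; ATP content read by CellTiter-Glo 2.0. Duplicate runs averaged.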

The species named for another series is Homo sapiens. Briefly: Selectivity index, ratio of DC50 for induction of ERalpha degradation in human MCF7 cells in presence of VHL298 to DC50 for induction of ERalpha degradation in human MCF7 cells. The format is cell-based. The method in brief:
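MCF7 cells were treated with a PROTAC dose series, alone or co-treated with the VHL ligand VHL298 (5 μM), for 48 h in total before collection. ERα degradation DC50 was determined under both conditions and the two values compared as a ratio.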

Series [16] can be described thus: Solubility of compound. The format is physicochemical.
Series [17] is described as follows: Cmax in CD1 mouse at 10 mg/kg, sc administered as single dose […]. It is filed as ADME, organism-based. The arrangement: route subcutaneous, dose 10 mg/kg. Particulars: in vivo.
Series [18] is described as follows: Drug uptake in CD1 mouse plasma xenografted with human MCF7 cells 10 mg/kg, sc measured after 3 hrs post last dose. Particulars: in vivo.

Estrogen receptor (Homo sapiens, UniProt P03372, S463P), sequence (P03372 whole entry S463P): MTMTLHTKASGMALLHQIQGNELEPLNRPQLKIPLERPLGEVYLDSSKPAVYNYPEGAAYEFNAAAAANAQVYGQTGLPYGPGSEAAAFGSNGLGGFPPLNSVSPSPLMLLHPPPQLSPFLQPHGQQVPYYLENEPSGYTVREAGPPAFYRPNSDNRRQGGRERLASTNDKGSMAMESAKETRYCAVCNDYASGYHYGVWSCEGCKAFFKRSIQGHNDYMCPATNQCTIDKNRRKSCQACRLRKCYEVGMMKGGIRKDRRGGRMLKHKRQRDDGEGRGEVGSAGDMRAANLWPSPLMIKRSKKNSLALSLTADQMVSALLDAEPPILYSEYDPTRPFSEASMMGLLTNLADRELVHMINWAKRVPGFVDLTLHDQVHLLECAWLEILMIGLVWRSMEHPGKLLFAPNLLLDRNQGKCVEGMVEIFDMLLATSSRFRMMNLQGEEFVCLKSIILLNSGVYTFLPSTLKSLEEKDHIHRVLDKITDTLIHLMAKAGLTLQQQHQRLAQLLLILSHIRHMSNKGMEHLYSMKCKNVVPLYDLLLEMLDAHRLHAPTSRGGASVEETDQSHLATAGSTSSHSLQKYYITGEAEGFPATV
Estrogen receptor (Homo sapiens, UniProt P03372, D538G), sequence (P03372 whole entry D538G): as the sequence (P03372 whole entry S463P) above, with P463S, D538G counted along it

As to `Cc1ncsc1-c1ccc([C@@H](C)NC(=O)[C@@H]2C[C@@H](O)CN2C(=O)[C@H](NC(=O)COCCOCc2cn(CCOc3ccc(N(Cc4cccc(O)c4Cl)CC4(c5ccccc5F)CCCC4)cc3)nn2)C(C)(C)C)cc1`, the microsomal CLint in series [1] came to 249 µL/min/mg. Besides, the GI50 with MCF7 [2] is above 10 µM; in the series with ZR-75-1, 40.9 nM; in the series on T47D, 171 nM; in the series on MCF7 [15], 30 nM. In [3], the Activity entry is on record as “Non-Toxic”. In [4], this compound had an area under the curve AUC(0-inf) of 14.6 µM·h. The result in [5] and in series [10] was Active. Besides, the half-life in [6] was 522 min; in series [9], 1020 min. The DC50 at Estrogen receptor [7] worked out at 37 nM. For the same compound, the figures for the IC50 at Estrogen receptor [8], at Estrogen receptor [11] and on Estrogen receptor [13] were 53 nM, 517 nM and 203 nM, respectively. The Drug uptake result in [12] and in series [18] was “Active” in each case. In series [14], the Vd was found to be 4.82 L/kg. The Selectivity Index in the series listed under Homo sapiens amounted to 8. Further, the solubility in [16] was below 0.2 µM. Further, in [17], the Cmax is 2130 nM.
